Screens (PubChem BioAssay)
MrgX1 antag – human MrgX1 receptor antagonism, primary screen; Q96LB2; MRGX1-HEK293 calcium flux, Fluo-4, BAM8-22 antagonism; active compounds read low; B-score at 10 µM; hit rate 1.3% among 310,000;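 active = calcium-response B-score plate-corrected more than 3 library SD below zero, starting fluorescence within 5 deviations, no agonist response on first addition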;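 note: peak minus trough fluorescence over baseline after final BAM8-22 challenge near maximal dose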
Target sequence (Q96LB2 whole entry, looked up): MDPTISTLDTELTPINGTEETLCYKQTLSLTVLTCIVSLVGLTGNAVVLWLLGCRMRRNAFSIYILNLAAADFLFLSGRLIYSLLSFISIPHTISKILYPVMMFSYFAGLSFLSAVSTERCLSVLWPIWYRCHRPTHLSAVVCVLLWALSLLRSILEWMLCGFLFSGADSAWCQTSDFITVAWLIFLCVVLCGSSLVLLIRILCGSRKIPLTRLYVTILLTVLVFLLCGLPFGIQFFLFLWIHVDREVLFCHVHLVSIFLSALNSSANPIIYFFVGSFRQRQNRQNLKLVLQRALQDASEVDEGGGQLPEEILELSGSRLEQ
RGS4 pot – potentiators or activators of RGS4 | HEK293 M3R/inducible RGS4, carbachol calcium flux Fluo4; active compounds read low | B-score at 10 µM | hit rate 0.92% among 310,000;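 active = B-score of the integrated calcium signal more than 4 SD below the library mean, with starting fluorescence not abnormally high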;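 note: negative B-score means reduced calcium response which marks RGS4 activation or potentiation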
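Material: Inducible-RGS4 HEK293 cells carrying M3 receptor; also added: carbachol at ECmax as muscarinic agonist stimulus; incubation: compound preincubation 20 min at room temperature before agonist; signal: Fluo4-AM (2 µM) calcium-flux fluorescence, kinetic read; measure: integrated calcium ratio converted to B score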
MrgX1 PAM – allosterically activates human MrgX1 receptor signaling; MrgX1-HEK293, Fluo-4 calcium flux, FDSS; active compounds read high; B-score at 10 µM; hit rate 0.63% among 310,000; Q96LB2;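 active = plate-corrected calcium response at least 3 library SD above typical, normal starting fluorescence, not activating the receptor alone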;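 note: compound read alongside a low EC10 to EC30 dose of BAM8-22 agonist; peak minus trough fluorescence over baseline measured at the second addition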
MrgX1 ag – activates human MrgX1 receptor signaling | Q96LB2 | MrgX1-HEK293 cells, Fluo-4 calcium fluorescence, agonist mode; active compounds read high | B-score at 10 µM | hit rate 0.44% among 310,000 | AID 588627;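 active = calcium response B-score plate-corrected fluorescence ratio at least 3 library SD, with starting fluorescence B-score inside 5 SD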
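times = overnight plating, then 30 min 37 °C plus 30 min room-temperature dye loading | assay system = stable human MrgX1 HEK293 cell line | input = fifteen thousand cells per well | signal = kinetic calcium dye fluorescence, Fluo-4 NW | dosing = compound delivered in addition one of three | read-out = B-scored fluorescence response ratio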
RGS4 block – human RGS4 inhibition; P49798; HEK293 M3R/RGS4 inducible, Fluo-4 calcium flux; active compounds read high; triggered by carbachol at its EC20; B-score at 10 µM; hit rate 0.45% among 310,000; AID 463165;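 active = B-score, a plate-corrected calcium signal, over three deviations above library mean, with baseline fluorescence within five deviations of library mean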;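 note: RGS4 expression induced by doxycycline in cells with stable M3 receptor; B-score is computed from the integrated fluorescence ratio over baseline after carbachol; higher B-score means a larger calcium signal and so more RGS4 inhibition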
Target sequence (P49798 whole entry, looked up): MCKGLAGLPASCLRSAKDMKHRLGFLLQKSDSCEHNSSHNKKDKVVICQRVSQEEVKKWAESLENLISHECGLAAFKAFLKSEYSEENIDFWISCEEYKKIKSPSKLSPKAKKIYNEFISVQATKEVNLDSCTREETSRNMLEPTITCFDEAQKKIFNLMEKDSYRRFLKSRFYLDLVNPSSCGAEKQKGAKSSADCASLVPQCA
RGS4 inh valid – validation of RGS4 inhibitors; shares compounds with RGS4 block; calcium response, % at 10 µM; hit rate 65% among 1,700; HEK293 M3R/RGS4, carbachol calcium Fluo-4 fluorescence; carbachol added at its EC20; 0 = buffer wells, 100 = carbachol control;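 active = duplicate-averaged calcium response above the buffer-only control mean plus 5 SD of those controls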;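 note: integrated fluorescence ratio F max minus min over baseline F0; higher response in RGS4-induced cells means RGS4 inhibition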
RGS4 uninduced – non-induced cell nonspecific activity of RGS4 inhibitors. activity (percent), % at 10 µM. shares compounds with RGS4 block. HEK293 M3R non-induced, carbachol calcium Fluo-4; submaximal (EC20) carbachol stimulus; buffer wells 0%, carbachol control wells 100%. hit rate 20% among 1,900; call rule not given here;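 note: RGS4 induction absent so cells express M3R without RGS4; higher means more calcium signal and flags a non-specific hit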
RGS4 inh ctr2 – second counter-screen for RGS4 inhibitors: non-induced cells without carbachol; shares compounds with RGS4 block; HEK293 M3R/RGS4 non-induced, Fluo-4 calcium, no carbachol; normalised: buffer wells 0%, carbachol wells 100%; calcium response (agonist-mode artifact), % at 10 µM; hit rate 22% among 1,900; AID 493001;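 active = duplicate-averaged calcium rise in uninduced cells above buffer wells' mean plus 5 SD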
Starred values were filed as active, the others as inactive; i = inactive; . = not tested or not shown. Shown are actives, neighbours in structure and some others; about 3.5% of the full set was active somewhere.

SMILES	MrgX1 antag	RGS4 pot	MrgX1 PAM	MrgX1 ag	RGS4 block	RGS4 inh valid	RGS4 uninduced	RGS4 inh ctr2
COc1cc(/C=C(/C(=O)c2cccs2)c2nc3ccccc3[nH]2)ccc1O	i	i	i	i	9.2*	18%*	i	i
COCCN1CC(CNC(=O)c2cc(COc3ccccc3SC)on2)CC1=O (stereo unspecified)	i	i	i	i	i	.	.	.
O=C1Nc2ccc(S(=O)(=O)N3CCCC3C(=O)O)c3cccc1c23 (stereo unspecified)	i	i	i	i	5.5*	i	i	i
Cc1cnc(NC(=O)CSc2nc3ccccc3s2)s1	i	i	i	i	i	.	.	.
CC(=O)Nc1ccc(NC(=O)CC2Nc3cccc4cccc(c34)NC2=O)cc1 (stereo unspecified)	i	i	i	i	i	i	i	i
Cc1cc(C)nc(SCCC(=O)Nc2ccccc2Cl)n1	i	i	i	i	i	.	.	.
Cc1ccc(/C=C2/NC(=O)N(Cc3ccc(Br)cc3)C2=O)o1	i	i	i	i	i	i	i	22%*
CC(=O)c1cccc(CN2CCCCC2C(=O)Nc2ccc(Oc3ccccc3)nc2)c1 (stereo unspecified)	i	i	i	i	i	.	.	.
COC(=O)C(C)Oc1ccc(Cl)c(CN2OCC(C)(C)C2=O)c1 (stereo unspecified)	i	i	i	i	i	.	.	.
Cc1cc(C)cc(N(CC(=O)Nc2ccc(C(F)(F)F)cc2)S(=O)(=O)c2c(C)[nH]c(=O)[nH]c2=O)c1	i	i	i	i	6.5*	i	i	i
CCOc1cc(/C=C2\COc3ccccc3C2=O)cc(Br)c1OCC(=O)N(C)C	i	i	i	i	8.3*	27%*	i	i
O=C(c1ccc([N+](=O)[O-])o1)N1CCN(c2nc3c(F)cc(F)cc3s2)CC1	i	i	i	i	i	.	.	.
O=C1/C(=C/c2ccccc2O)SC(=S)N1Cc1cccnc1	i	i	i	i	i	.	.	.
Cc1c(Cl)ccc2c(C(=O)O)cc(-c3ccccc3)nc12	i	i	i	i	5.8*	22%*	40%*	i
COc1ccc(C(C[N+](=O)[O-])C2(c3ccc(OC)c(OC)c3)C(=O)c3ccccc3C2=O)cc1 (stereo unspecified)	i	i	i	i	16*	60%*	37%*	i
O=C1/C(=C\c2ccco2)SC(=S)N1Cc1ccccc1	i	i	i	i	i	.	.	.
O=C1NC(c2ccc(-c3ccccc3[N+](=O)[O-])o2)C(C(=O)c2ccccc2)C(O)(C(F)(F)F)N1 (stereo unspecified)	i	i	i	i	i	i	i	i
CC(=O)NCCn1c(SCC(=O)NCC2CCCO2)nc2ccccc2c1=O (stereo unspecified)	i	i	i	i	i	.	.	.
O=C(COC(=O)Cc1ccc(Cl)cc1)Nc1ccc(OC(F)F)cc1	i	i	i	i	i	.	.	.
COC(=O)C(C)(C)ONC(=O)Nc1ccc(Br)cc1	i	i	i	i	i	.	.	.
COc1cccc(C2CC(c3c(-c4ccccc4)c4cc(Cl)ccc4[nH]c3=O)=NN2S(C)(=O)=O)c1OC (stereo unspecified)	i	i	i	i	5.2*	9.0%*	i	80%*
OCC[C@H]1C[C@@H](O)[C@H](O)[C@@]2(Cc3ccccc3CO2)O1	i	.	i	i	.	.	.	.
O=C(COC(=O)/C=C/c1cccs1)Nc1nc(-c2ccccc2)cs1	i	i	i	i	15*	50%*	53%*	i
Cc1cccc2sc(NNC(=O)c3cc(=O)c4ccccc4o3)nc12	i	i	i	i	i	.	.	.
COc1ccc(-c2nnc(SCC(=O)O)n2C)cc1OC	i	i	i	i	i	.	.	.
SMILES	MrgX1 antag	RGS4 pot	MrgX1 PAM	MrgX1 ag	RGS4 block	RGS4 inh valid	RGS4 uninduced	RGS4 inh ctr2
CCCCC(=O)Nc1ccc(C(=O)NNC(=S)NC(=O)c2ccccc2[N+](=O)[O-])cc1	i	i	i	i	i	.	.	.
CC1(C)Cc2c(C#N)c(N3CCN(C(=O)c4ccccc4)CC3)nc(-c3ccco3)c2CS1	i	.	i	i	.	.	.	.
COc1ccc(NC(=O)CNC(=O)Cc2ccccc2)cc1	i	i	i	i	i	.	.	.
CC(=O)N1CCc2cc(S(=O)(=O)NC(C(=O)NC(C)c3ccccc3)C(C)C)ccc21 (stereo unspecified)	i	i	i	i	i	i	i	i
Cc1ccc(NC(=O)CCNS(=O)(=O)c2ccc(Br)cc2)cc1S(=O)(=O)N1CCOCC1	i	i	i	i	i	.	.	.
O=C(OCn1ncc(Cl)c(Cl)c1=O)c1ccccc1Cl	i	i	i	i	7.4*	15%*	40%*	i
CN(c1cccc(NC(=O)c2ccc(Cl)c(S(=O)(=O)N3CCOCC3)c2)c1)S(C)(=O)=O	i	i	i	i	i	.	.	.
Cc1[nH]n(-c2c(Cl)cc(Cl)cc2Cl)c(=O)c1C=Nc1ccc(S(=O)(=O)N2CCOCC2)cc1	i	i	i	i	i	i	i	i
CC(C)CC(=O)C(=O)O	i	.	i	i	.	.	.	.
O=C(NCc1ccco1)c1ccc([N+](=O)[O-])o1	i	i	i	i	i	.	.	.
Cc1cc(SCC(=O)OCC(=O)N(C)c2ccccc2)nc2ccccc12	i	i	i	i	i	.	.	.
CC1CCCCC1NC(=S)NC(=O)c1sc2ccccc2c1Cl (stereo unspecified)	i	i	i	i	i	.	.	.
O=c1[nH]c(SCc2ccc(Cl)cc2)nc2[nH]ncc12	i	i	i	i	i	.	.	.
COc1cc2c(cc1OC)-c1cc(Nc3ccccc3)nc(=O)n1CC2	i	i	i	i	i	.	i	93%*
